Format in all cases: functional
The subject of experiment [1] is Bacillus subtilis. As to the kind of experiment: Antimicrobial activity against Bacillus subtilis RCMB 010063 after overnight incubation by macro-tube dilution technique. The essentials:
(§1)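 Macro-tube twofold dilution following NCCLS guidance, run in nutrient broth. The first tube held 10 mg compound in 2.0 mL DMSO and was serially halved 1:1 into 1.0 mL broth through tube 14; tube 15 was the control. The inoculum was suspended to turbidity in 5.0 mL broth, 0.2 mL was diluted into 40 mL, and 1.0 mL was added per tube. Tubes were incubated overnight at 37 °C. MIC was the lowest concentration with no growth.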

In experiment [2] the test system is Candida albicans. As to the kind of experiment: Antimicrobial activity against Candida albicans RCMB 05035 after 72 hrs by macro-tube dilution technique. Particulars: RCMB 05035, 72 h. The essentials: (§2)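 Twofold macro-tube dilution following NCCLS guidance, run in malt extract broth. 10 mg compound in 2.0 mL DMSO in tube 1 was serially diluted 1:1 through tube 14 into 1.0 mL broth; tube 15 was the control. Culture was suspended to turbidity in 5.0 mL broth, 0.2 mL was diluted into 40 mL, and 1.0 mL was added per tube. Incubation was 72 h at 30 °C. MIC was the lowest concentration with no growth.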

For experiment [3], the system named is Klebsiella pneumoniae. Briefly: Antimicrobial activity against Klebsiella pneumoniae RCMB 010093 after overnight incubation by macro-tube dilution technique. The essentials:
as §1

Experiment [4] relates to Klebsiella pneumoniae. Briefly: Antimicrobial activity against Klebsiella pneumoniae RCMB 010093 assessed as diameter of zone inhibition at 5 mg/ml after 24 hrs by agar well diffusion assay. Conditions: RCMB 010093, 24 h, read-out: DIZ. The essentials:
(§3)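 Agar well diffusion: 100 µL of 1 x10^8 CFU/mL bacteria was spread on nutrient agar. 10 mm wells received 100 µL of compound at 5 mg/mL in DMSO, or ampicillin or gentamycin standards at 1 mg/mL. DMSO served as negative control. Plates were incubated 24 h at 37 °C. Inhibition zone diameter (mm) was measured as the mean of triplicates.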
Background: In agar diffusion tests the substance spreads into inoculated agar from a disc or well.

Experiment [5] relates to Shigella flexneri. Briefly: Antimicrobial activity against Shigella flexneri RCMB 0100542 assessed as diameter of zone inhibition at 5 mg/ml after 24 hrs by agar well diffusion assay. Particulars: RCMB 0100542, 24 h, read-out: DIZ. The essentials: as §3
The subject of experiment [6] is Staphylococcus epidermidis. As to the kind of experiment: Antimicrobial activity against Staphylococcus epidermidis RCMB 010024 after overnight incubation by macro-tube dilution technique. The essentials: as §1
For experiment [7], the system named is Aspergillus fumigatus. Briefly: Antimicrobial activity against Aspergillus fumigatus RCMB 02564 assessed as diameter of zone inhibition at 5 mg/ml after 72 hrs by agar well diffusion assay. Particulars: RCMB 02564, 72 h, read-out: DIZ. The essentials:
(§4)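 Fungi (1 x10^6 CFU/mL, 100 µL) were spread on Sabouraud dextrose agar. 10 mm wells were loaded with 100 µL of test solution at 5 mg/mL in DMSO, or amphotericin B standard at 1 mg/mL. A DMSO negative control was included. Plates were incubated 72 h at 28 °C. Inhibition zone diameter (mm) was recorded as the average of triplicate runs.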

In experiment [8] the test system is Aspergillus clavatus. As to the kind of experiment: Antimicrobial activity against Aspergillus clavatus RCMB 02593 assessed as diameter of zone inhibition at 5 mg/ml after 72 hrs by agar well diffusion assay. Conditions: RCMB 02593, 72 h, read-out: DIZ. The essentials:
as §4

The test system of experiment [9] is Proteus vulgaris. Briefly: Antimicrobial activity against Proteus vulgaris RCMB 010085 assessed as diameter of zone inhibition at 5 mg/ml after 24 hrs by agar well diffusion assay. Conditions: RCMB 010085, 24 h, read-out: DIZ. The essentials:
as §3

In experiment [10] the test system is Candida albicans. Briefly: Antimicrobial activity against Candida albicans RCMB 05035 assessed as diameter of zone inhibition at 5 mg/ml after 72 hrs by agar well diffusion assay. Particulars: RCMB 05035, 72 h, read-out: DIZ. The essentials:
as §4

The test system of experiment [11] is Bacillus subtilis. Briefly: Antimicrobial activity against Bacillus subtilis RCMB 010063 assessed as diameter of zone inhibition at 5 mg/ml after 24 hrs by agar well diffusion assay. Particulars: RCMB 010063, 24 h, read-out: DIZ. The essentials: as §3
In experiment [12] the test system is Aspergillus fumigatus. Briefly: Antimicrobial activity against Aspergillus fumigatus RCMB 02564 after 72 hrs by macro-tube dilution technique. Particulars: RCMB 02564, 72 h. The essentials: as §2
Experiment [13] deals with Staphylococcus aureus. As to the kind of experiment: Antimicrobial activity against Staphylococcus aureus RCMB 010027 assessed as diameter of zone inhibition at 5 mg/ml after 24 hrs by agar well diffusion assay. Conditions: RCMB 010027, 24 h, read-out: DIZ. The essentials: as §3
Experiment [14] relates to Shigella flexneri. Briefly: Antimicrobial activity against Shigella flexneri RCMB 0100542 after overnight incubation by macro-tube dilution technique. The essentials:
as §1

In experiment [15] the test system is Aspergillus clavatus. As to the kind of experiment: Antimicrobial activity against Aspergillus clavatus RCMB 02593 after 72 hrs by macro-tube dilution technique. Conditions: RCMB 02593, 72 h. The essentials: as §2
Experiment [16] deals with Proteus vulgaris. Briefly: Antimicrobial activity against Proteus vulgaris RCMB 010085 after overnight incubation by macro-tube dilution technique. The essentials: as §1
Experiment [17] concerns Staphylococcus aureus. As to the kind of experiment: Antimicrobial activity against Staphylococcus aureus RCMB 010027 after overnight incubation by macro-tube dilution technique. The essentials: as §1
Experiment [18] concerns Staphylococcus epidermidis. Briefly: Antimicrobial activity against Staphylococcus epidermidis RCMB 010024 assessed as diameter of zone inhibition at 5 mg/ml after 24 hrs by agar well diffusion assay. Particulars: RCMB 010024, 24 h, read-out: DIZ. The essentials: as §3
The subject of experiment [19] is Bacillus subtilis. Briefly: Antimicrobial activity against Bacillus subtilis RCMB 010063 assessed as diameter of zone inhibition at 1 mg/ml after 24 hrs by agar well diffusion assay. Conditions: RCMB 010063, 24 h, read-out: DIZ.
Experiment [20] concerns Staphylococcus aureus. As to the kind of experiment: Antimicrobial activity against Staphylococcus aureus RCMB 010027 assessed as diameter of zone inhibition at 1 mg/ml after 24 hrs by agar well diffusion assay. Conditions: RCMB 010027, 24 h, read-out: DIZ.
In experiment [21] the test system is Staphylococcus epidermidis. As to the kind of experiment: Antimicrobial activity against Staphylococcus epidermidis RCMB 010024 assessed as diameter of zone inhibition at 1 mg/ml after 24 hrs by agar well diffusion assay. Particulars: RCMB 010024, 24 h, read-out: DIZ.
In experiment [22] the test system is Proteus vulgaris. Briefly: Potency index, ratio of Gentamycin IC50 to compound IC50 for Proteus vulgaris RCMB 010085.

Molecules are shown by their SMILES. In brackets after ≈: the same amount, converted by molar mass.

Usually MIC stands for the lowest concentration found to suppress growth. As to `CCOC(=O)c1c(C)nn(-c2ccc3ccccc3n2)c1N`, the MIC in the experiment on Bacillus subtilis [1] was determined as 1.95 µg/mL (≈ 6.58 µM); in the experiment on Candida albicans [2], 1.95 µg/mL (≈ 6.58 µM); in the experiment with Klebsiella pneumoniae [3], 31.2 µg/mL (≈ 105 µM); in experiment [6] it was 15.6 µg/mL (≈ 52.7 µM); with Aspergillus fumigatus [12], 31.2 µg/mL (≈ 105 µM); in the experiment on Shigella flexneri [14] it was 15.6 µg/mL (≈ 52.7 µM). Moreover, the MIC in the experiment on Aspergillus clavatus [15] came to 3.9 µg/mL (≈ 13.2 µM); with Proteus vulgaris [16], 125 µg/mL (≈ 422 µM); against Staphylococcus aureus [17], 1.95 µg/mL (≈ 6.58 µM). Further, the zone of inhibition at 5000 µg/mL in the experiment with Klebsiella pneumoniae [4] stood at 15.9 mm; in the experiment on Shigella flexneri [5], 16.8 mm; in the experiment on Aspergillus fumigatus [7] it was 16.3 mm; in the experiment with Aspergillus clavatus [8] it was 18.6 mm; with Proteus vulgaris [9] it was 13.6 mm; in the experiment on Candida albicans [10] it was 19.8 mm. The zone of inhibition at 5000 µg/mL in the experiment with Bacillus subtilis [11] worked out at 20.2 mm; in the experiment with Staphylococcus aureus [13] it was 20.3 mm; in experiment [18], 17.3 mm.
In the case of `CC1(C)S[C@@H]2[C@H](NC(=O)[C@H](N)c3ccccc3)C(=O)N2[C@H]1C(=O)O` [AMPICILLIN], the MIC was 0.007 µg/mL (≈ 0.02 µM) with Bacillus subtilis [1], 0.48 µg/mL (≈ 1.37 µM) in experiment [6] and 0.06 µg/mL (≈ 0.172 µM) against Staphylococcus aureus [17]. Further, the zone of inhibition at 1000 µg/mL in the experiment with Bacillus subtilis [19] stood at 34.6 mm; in the experiment with Staphylococcus aureus [20], 28.9 mm; in experiment [21] it was 25.4 mm.
As to `Clc1ccccc1C1CC(c2ccc(Oc3ccc4ccccc4n3)cc2)=NN1` (stereo unspecified), the MIC in the experiment with Bacillus subtilis [1] came to 1.95 µg/mL (≈ 4.88 µM); in the experiment on Candida albicans [2] it was 1.95 µg/mL (≈ 4.88 µM); in the experiment with Klebsiella pneumoniae [3], 1.95 µg/mL (≈ 4.88 µM); in experiment [6] it was 0.97 µg/mL (≈ 2.43 µM); with Aspergillus fumigatus [12] it was 7.81 µg/mL (≈ 19.5 µM); with Shigella flexneri [14], 1.95 µg/mL (≈ 4.88 µM). For the same compound, the MIC against Aspergillus clavatus [15] was 15.6 µg/mL (≈ 39.1 µM); in the experiment on Proteus vulgaris [16] it was 0.97 µg/mL (≈ 2.43 µM); in the experiment with Staphylococcus aureus [17] it was 0.97 µg/mL (≈ 2.43 µM). Also, the zone of inhibition at 5000 µg/mL in the experiment on Klebsiella pneumoniae [4] turned out to be 22.8 mm; in the experiment with Shigella flexneri [5] it was 23.6 mm; with Aspergillus fumigatus [7] it was 21.4 mm; with Aspergillus clavatus [8] it was 17.5 mm; in the experiment with Proteus vulgaris [9], 23.6 mm; in the experiment with Candida albicans [10], 18.5 mm. Besides, the zone of inhibition at 5000 µg/mL was 24.2 mm with Bacillus subtilis [11], 23.9 mm in the experiment on Staphylococcus aureus [13] and 25.3 mm in [18]. In addition, the Ratio with Proteus vulgaris [22] turned out to be 2.
Take `C(=N\Nc1ccc2ccccc2n1)/c1cn(-c2ccccc2)nc1-c1ccccc1`: the MIC is 1.97 µg/mL (≈ 5.06 µM) against Bacillus subtilis [1]; 7.81 µg/mL (≈ 20.1 µM) against Candida albicans [2]; 3.9 µg/mL (≈ 10 µM) in the experiment with Klebsiella pneumoniae [3]; 3.9 µg/mL (≈ 10 µM) in experiment [6]; 7.81 µg/mL (≈ 20.1 µM) against Aspergillus fumigatus [12]; 7.81 µg/mL (≈ 20.1 µM) with Shigella flexneri [14]. For the same compound, the minimum inhibitory concentration (MIC) was 15.6 µg/mL (≈ 40.1 µM) against Aspergillus clavatus [15], 7.81 µg/mL (≈ 20.1 µM) in the experiment on Proteus vulgaris [16] and 3.9 µg/mL (≈ 10 µM) against Staphylococcus aureus [17]. Further, the zone of inhibition at 5000 µg/mL with Klebsiella pneumoniae [4] was found to be 21.2 mm; in the experiment on Shigella flexneri [5] it was 20.1 mm; in the experiment with Aspergillus fumigatus [7], 17.5 mm; in the experiment with Aspergillus clavatus [8], 18.4 mm; in the experiment on Proteus vulgaris [9], 20.2 mm; in the experiment with Candida albicans [10] it was 19.6 mm. Further, the results for the zone of inhibition at 5000 µg/mL (with Bacillus subtilis [11]; in the experiment with Staphylococcus aureus [13]; in experiment [18]) were 23.2 mm, 22.2 mm and 23.4 mm, respectively.

The values are drawn from ChEMBL document CHEMBL4138150, “Quinoline derivatives bearing pyrazole moiety: Synthesis and biological evaluation as possible antibacterial and antifungal agents” (2018).
